Compounds with a hit are over-represented: about 1.8% of the library has one in this group of screens.
FXIa inh – human FXIa protease inhibitors, primary screen, biochemical, 1536-well | purified FXIa, Boc-Glu-Ala-Arg-AMC fluorogenic substrate | inhibition, % at 5 µM | 220,000 compounds, 0.14% hits;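 active = inhibition of at least 40%; inactive = inhibition below 40%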;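 also: fluorescence of freed AMC excited at 355 nm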
Thrombin inh – human alpha-thrombin inhibitors, primary screen, counter-screen for coagulation protease inhibitor project, biochemical, 1536-well, fluorogenic AMC substrate; Prothrombin (Homo sapiens), P00734; Boc-VPR-AMC fluorogenic substrate cleavage; inhibition, % at 5 µM; 220,000 compounds, 0.26% hits; AID 1046, 2008;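 active = inhibition at or above 40%; inactive = inhibition below 40%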
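Assay system: human alpha-thrombin enzyme. Reagent: Boc-VPR-AMC substrate, 15 µM final. Compound dosing: one concentration per compound, 5 µM, with 0.2% DMSO. Incubation: room-temperature reaction. Technique: AMC fluorescence, 355/460 nm. Measure: % inhibition relative to enzyme controls and enzyme-free blanks.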
FXIIa inh 1536 – human FXIIa protease inhibitors, primary screen, biochemical, 1536-well | purified FXIIa, Boc-QGR-AMC fluorogenic substrate, 2 h | inhibition, % at 5 µM | Coagulation factor XII (Homo sapiens), P00748 | AID 800, 2007 | 220,000 compounds, 0.3% hits; in the data active = inhibition above about 40%
hK5 inh – human KLK5 protease inhibitors, primary screen, biochemical, 1536-well; Kallikrein-5 (Homo sapiens), Q9Y337; recombinant hK5, fluorogenic AMC substrate cleavage; inhibition, % at 5 µM; 210,000 compounds, 0.59% hits;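 active = inhibition of 40% or more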
Platelet DG rel – inhibitors of platelet dense granule secretion, primary screen, cell-based, MLPCN, human platelets | 300,000 compounds, 0.22% hits | inhibition, %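 (compounds screened at 7.5 µM in platelet-rich plasma)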 | AID 1663, 2009 | human platelet-rich plasma, SFLLRN dense granule ATP release, luminescence;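 active = mean replicate score, as percent of positive control, at or above 50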
Wee1 degr inh – Wee1 degradation inhibitors, primary screen, cell-based, HeLa, Wee1K328M-luciferase, luminescence. reporter increase, % at 5 µM. Wee1-like protein kinase (Homo sapiens), P30291. HeLa Luc-Wee1K328M stability; 100% = proteasome inhibitor MG132 effect. 220,000 compounds, 1.2% hits;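 active = activation above the mean of all tested compounds plus 3 SD, set per screening run, cut at about 8.8% in these data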;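 also: cells exposed to compound for 20 h before luminescence read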
Target sequence (P30291 whole entry K328M): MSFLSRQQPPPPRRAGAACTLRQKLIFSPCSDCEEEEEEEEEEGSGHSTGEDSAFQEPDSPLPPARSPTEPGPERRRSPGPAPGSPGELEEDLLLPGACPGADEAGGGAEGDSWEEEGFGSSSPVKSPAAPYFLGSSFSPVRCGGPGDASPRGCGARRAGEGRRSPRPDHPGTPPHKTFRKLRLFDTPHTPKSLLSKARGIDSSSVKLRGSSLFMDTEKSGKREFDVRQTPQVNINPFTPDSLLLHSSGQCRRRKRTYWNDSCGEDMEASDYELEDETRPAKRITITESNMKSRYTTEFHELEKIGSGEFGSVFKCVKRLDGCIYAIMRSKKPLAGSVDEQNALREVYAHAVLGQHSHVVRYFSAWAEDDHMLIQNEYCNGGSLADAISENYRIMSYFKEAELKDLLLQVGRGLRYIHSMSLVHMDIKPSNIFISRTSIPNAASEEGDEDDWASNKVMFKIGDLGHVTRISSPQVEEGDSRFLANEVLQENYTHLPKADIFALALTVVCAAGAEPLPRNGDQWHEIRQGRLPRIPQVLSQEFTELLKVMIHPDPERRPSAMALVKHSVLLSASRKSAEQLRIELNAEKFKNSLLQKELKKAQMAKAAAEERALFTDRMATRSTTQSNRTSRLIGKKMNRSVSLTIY
Wee1 stab conf – Wee1 degradation inhibitors, confirmation, cell-based, HeLa, Wee1K328M-luciferase, luminescence, triplicate. HeLa Luc-Wee1K328M degradation; vehicle 0%, proteasome-blocked wells 100%. activation, % at 5 µM. 1,100 compounds, 4% hits. shares compounds with Wee1 degr inh; in the data active = activation above about 8.9%
Each line names hits and unclear results; the compound was inactive in the other large screens (follow-up assays come after a bar, where shown).

CCN(CC(=O)Nc1cc(Cl)ccc1C)C(=O)COc1cccc2c1OC(C)(C)C2	none (no result: FXIa inh, Thrombin inh, FXIIa inh 1536, hK5 inh, Wee1 degr inh)
O=C(N/N=C/c1ccc(Br)cc1)c1ccccc1-n1cccc1	none
CCCCc1nc2ccccc2c(NC(=O)CN2CCCC2)c1CCC	none
O=C(NC(=S)N1CCCCC1)c1csc([N+](=O)[O-])c1	none
Cc1ccccc1-n1cc(-c2ccc(Br)cc2)nc1SCC(N)=O	hK5 inh 46, Wee1 degr inh 13 | Wee1 stab conf inactive
Cc1ccc(S(=O)(=O)NCC2CCC(C(=O)NCc3cccs3)CC2)cc1 (stereo not drawn)	none
COc1cccc(N(CC(=O)N/N=C(\C)c2cccs2)S(C)(=O)=O)c1	Wee1 degr inh 38 | Wee1 stab conf inactive
CN(NC1OC(=O)c2ccccc21)c1ccc(Cl)cc1[N+](=O)[O-] (stereo not drawn)	none
BrC(=C\c1ccccc1)/C=N/N1CCN(Cc2ccccc2)CC1	none
Nc1nc(CSC(=S)N2CCOCC2)nc(Nc2ccccc2)n1	none
CCOC(=O)c1[nH]c2cc(OC)c(OC)cc2c1NC(=O)CN1CCN(c2ccc(OC)cc2)C(C)C1 (stereo not drawn)	none
O=C(CNCC1(N2CCOCC2)CCCCC1)Nc1ccc(Cl)cc1	Wee1 degr inh 19 | Wee1 stab conf inactive
O=C(CS(=O)(=O)c1cn(CC(=O)N2CCCC2)c2ccccc12)Nc1ccccc1F	none (no result: FXIa inh, Thrombin inh, FXIIa inh 1536, hK5 inh, Wee1 degr inh)
CCN(CCC(=O)Nc1cc([N+](=O)[O-])ccc1OC)Cc1ccccc1	Wee1 degr inh 13 | Wee1 stab conf inactive
O=C(c1ccc(Br)o1)N1CCCc2ccccc21	none
O=C(NCCN1CCOCC1)C1CCC(=O)N1Cc1ccc(F)cc1 (stereo not drawn)	Wee1 degr inh 10.9 | Wee1 stab conf inactive
CCN(c1ccccc1)S(=O)(=O)c1ccc(C(=O)N(CCN(C)C)c2nc3c(F)cc(F)cc3s2)cc1	none (no result: FXIa inh, Thrombin inh, FXIIa inh 1536, hK5 inh, Wee1 degr inh)
COc1ccc2c(c1)C=C([C@@H]1C[C@H]3CN(c4ccccc4)C(=O)[C@]34CCCN14)CO2	none (no result: hK5 inh)
Cc1ccc(OCCN2C(=O)C(=O)c3cccc(C)c32)cc1	none
CCOC(=O)c1c(CSc2ccccc2)n(C)c2cc(Br)c(OCC(O)CNC(CO)(CO)CO)cc12 (stereo not drawn)	Wee1 degr inh 11 | Wee1 stab conf inactive
COc1ccc(OC)c(NC(=O)c2nnn(CC(=O)Nc3ccc4c(c3)OCO4)c2N)c1	none (no result: FXIa inh, Thrombin inh, FXIIa inh 1536, hK5 inh, Wee1 degr inh)
CC(C)c1ccc(/C=N/NC(=O)c2cccc(Cl)c2)cc1	Wee1 degr inh 14 | Wee1 stab conf inactive
CCc1ccc(C2c3[nH]c4ccccc4c3CCN2C(=O)CNC(N)=O)cc1 (stereo not drawn)	Wee1 degr inh 22.8 (no result: hK5 inh) | Wee1 stab conf inactive
COc1ccc(N2CCN(C(=O)CCC(=O)N3CCOc4ccc(Cl)cc43)CC2)cc1	none (no result: FXIa inh, Thrombin inh, FXIIa inh 1536, hK5 inh, Wee1 degr inh)
COc1ccc(-c2nc(CCl)cs2)cc1	Wee1 degr inh 12.2 | Wee1 stab conf inactive
CCCCN(C)CCCNC(=O)CS(=O)Cc1nc(-c2ccc(OC)c(OC)c2)oc1C (stereo not drawn)	Wee1 degr inh 12.9 | Wee1 stab conf inactive
c1ccc(C(c2ccccc2)N2CCN(c3nc4ccccc4n4cnnc34)CC2)cc1	Wee1 degr inh 11.1 | Wee1 stab conf inactive
O=C(NCC1CCCO1)C1CC(=O)N(c2cccc(Cl)c2)C1 (stereo not drawn)	none (no result: FXIa inh, Thrombin inh, FXIIa inh 1536, hK5 inh, Wee1 degr inh)
c1ccc(C2Nc3ccccc3-c3nc4ccccc4n32)cc1 (stereo not drawn)	Wee1 degr inh 15 | Wee1 stab conf inactive
COc1ccc(NC(=O)CCCn2cnc3ccccc3c2=O)c(OC)c1	none (no result: FXIa inh, Thrombin inh, FXIIa inh 1536, hK5 inh, Wee1 degr inh)
Cc1ccc(S(=O)(=O)C2(C(=O)Nc3ccc(Br)cc3)CC2)cc1	Wee1 degr inh 13.8 | Wee1 stab conf inactive
CCCC(=O)Nc1ccc2c(c1)nc(CN1CCCCC1)n2C	Wee1 degr inh 16.1 | Wee1 stab conf inactive
NC(=S)N/N=C/c1ccc(-c2cc(Cl)c(Cl)cc2Cl)o1	none
Cc1ccc(OCCSc2nc(N)cc(N)n2)cc1	Wee1 degr inh 11.4 | Wee1 stab conf inactive
O=S(=O)(NC12CC3CC(CC(C3)C1)C2)c1ccc(F)cc1	none
O=C(NCc1cccs1)C1CCC(CNS(=O)(=O)c2ccccc2)CC1 (stereo not drawn)	Wee1 degr inh 12.1 | Wee1 stab conf inactive
NS(=O)(=O)c1cccc(NC(=O)CSc2nc3ccc(Cl)cc3[nH]2)c1	Wee1 degr inh 11.8 | Wee1 stab conf inactive
O=C(Nc1ccc(O)cc1)/C(=C/c1ccco1)NC(=O)c1ccccc1	Wee1 degr inh 12 | Wee1 stab conf inactive
C[C@H]1CCC2[C@](C)(CO)[C@@H](O)CC[C@]2(C)[C@@]12CCC(CO)(CCO)O2 (stereo partly drawn)	none (no result: FXIa inh, Thrombin inh, FXIIa inh 1536, hK5 inh, Wee1 degr inh)
COc1ccc(C(C)=O)cc1CSCCC#N	Wee1 degr inh 14.4 | Wee1 stab conf inactive
Cc1c(C(=O)N2CCc3ccccc32)oc2ccccc12	Wee1 degr inh 11 | Wee1 stab conf inactive
O=C(CCn1cccn1)Nc1ccc2c(c1)OCO2	none (no result: FXIa inh, Thrombin inh, FXIIa inh 1536, hK5 inh, Wee1 degr inh)
C/C(=N\NC(=O)c1ccc(NS(=O)(=O)c2cccs2)cc1)c1ccc2c(c1)OCO2	none (no result: FXIIa inh 1536)
O=C(NCc1cccs1)c1cc(-c2ccccc2)nc2ccccc12	none
COc1cccc(/C=N/Nc2ccc(S(=O)(=O)O)cc2)c1O	Platelet DG rel 56, Wee1 degr inh 18 | Wee1 stab conf inactive
O=C(c1cc(=O)[nH]c2ccccc12)N1CCc2ccccc2C1	none
O=C(OCC(=O)N1CCc2ccccc2C1)c1cc(=O)[nH]c2ccccc12	Wee1 degr inh 16 | Wee1 stab conf inactive
NC(=S)N/N=C/c1ccc(Br)o1	Wee1 degr inh 17.1 | Wee1 stab conf inactive
Cc1ccc(C(C)C)c(OCc2nn(CC(=O)c3ccc(OC(F)F)cc3)c3[n+]2CCCCC3)c1	Wee1 degr inh 18.0 | Wee1 stab conf inactive
Cc1ccc2nc(-c3ccc(NC(=O)c4ccco4)cc3)[nH]c2c1	Wee1 degr inh 29 | Wee1 stab conf inactive
C/C(=N\NC(=O)c1csc(C)c1C)c1ccc(Cl)s1	Wee1 degr inh 11.7 | Wee1 stab conf inactive
C/C=C/c1cc(CN2CCN(c3ccccc3)CC2)c(O)c(OC)c1	Wee1 degr inh 11 | Wee1 stab conf inactive
CC(C)c1cc(=O)[nH]c(N2CCN(Cc3ccc4c(c3)OCO4)CC2)n1	none (no result: FXIa inh, Thrombin inh, FXIIa inh 1536, hK5 inh, Wee1 degr inh)
CC1CC(C)CN(C(=O)c2ccc3c(c2)N(Cc2ccccc2)CCS3)C1 (stereo not drawn)	Wee1 degr inh 13 | Wee1 stab conf inactive
O=C1CNC(=S)N1CCc1ccccc1Cl	none

High-throughput results as filed in PubChem BioAssay.
